# LMPTP inh: blocks human LMPTP phosphatase | recombinant LMPTP-A, OMFP fluorogenic substrate, fluorescence intensity | hit rate 0.22% among 360,000 | inhibition, % at 20 µM | P24666;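 active means compounds that cut the enzyme signal by at least half of the control window in the single-dose screen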
# Target sequence (P24666 whole entry, looked up): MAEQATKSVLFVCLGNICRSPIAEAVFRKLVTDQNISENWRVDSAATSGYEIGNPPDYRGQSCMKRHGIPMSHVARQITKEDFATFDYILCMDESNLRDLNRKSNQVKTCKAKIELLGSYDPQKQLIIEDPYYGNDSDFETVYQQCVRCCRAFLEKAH
#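 Test system: LMPTP-A, protein tyrosine phosphatase of low molecular weight; Input: 0.625 nM enzyme; Incubation: 50 min dark incubation at room temperature; Signal: endpoint fluorescence intensity from OMFP dephosphorylation; Read-out basis: % inhibition versus control wells.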
# STEP block: blocks human striatal-enriched tyrosine phosphatase | P54829 | recombinant STEP, OMFP fluorogenic substrate, fluorescence | inhibition, % at 20 µM | hit rate 0.25% among 360,000 | AID 588621;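 active means inhibition at 20 µM, scaled per plate between control wells, above about 37%, limit read from the data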
#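 Material: STEP (striatal-enriched tyrosine phosphatase) enzyme, cell-free | Medium: 50 mM Bis-Tris pH 6.0 with 2.5 mM DTT and 0.005% Tween 20 | Read-out: Percent inhibition scaled to no-enzyme and uninhibited-enzyme controls, plate-pattern corrected | Signal: Fluorescence read at 480 nm ex / 540 nm em | Times: 20 min reaction, room temperature, in the dark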
# CSN inh: CSN deneddylation inhibition; Q92905; Purified CSN, SCF-Nedd8-OG deneddylation, fluorescence polarization; inhibition, % at 12.5 µM; hit rate 0.38% among 360,000; AID 651999;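 active means pattern-corrected inhibition above about 35%, with an unprinted fluorescence ratio check between 0.5 and 1.5, limit read from the data, passing the limit was not always enough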
#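 Material: purified human Csn5 enzyme expressed in HEK293T cells / Medium: Tris buffer pH 7.5, NaCl, DTT, Tween-20, trehalose, ovalbumin / Compound dosing: 12.5 µM single point / Schedule: 90 min incubation of compound, enzyme and substrate at room temperature / Signal: fluorescence polarization of the substrate / Control set: no-enzyme wells high, enzyme-with-substrate wells low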
# SUMO1-SIM PPI: modulators of human SUMO1-mediated protein-protein interactions | P63165 | SUMO1 binding to a labelled peptide, TR-FRET, 1 h | inhibition, % at 20 µM | hit rate 0.33% among 360,000 | AID 602429; in the data active means inhibition above about 37%
# Target sequence (P63165 whole entry, looked up): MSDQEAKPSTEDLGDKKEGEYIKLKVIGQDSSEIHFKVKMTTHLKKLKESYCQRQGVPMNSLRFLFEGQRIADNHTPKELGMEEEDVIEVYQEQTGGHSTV
# DNMT1 inh: blocks human DNA methyltransferase DNMT1; P26358; DNMT1 molecular beacon, Hinp1I cleavage, fluorescence; inhibition (reported as % activation of signal), % at 10 µM; hit rate 0.83% among 360,000; AID 588458; in the data active means inhibition above about 50%
# Scp1 inh: Scp-1 (human) phosphatase inhibition; hit rate 0.88% among 340,000; AID 493091; inhibition, % at 20 µM; Recombinant Scp1, phosphopeptide, malachite green phosphate absorbance; Q9GZU7;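 active means inhibition above about 50% at 20 µM, limit read from the data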
# Target sequence (Q9GZU7 76-261 limits assumed): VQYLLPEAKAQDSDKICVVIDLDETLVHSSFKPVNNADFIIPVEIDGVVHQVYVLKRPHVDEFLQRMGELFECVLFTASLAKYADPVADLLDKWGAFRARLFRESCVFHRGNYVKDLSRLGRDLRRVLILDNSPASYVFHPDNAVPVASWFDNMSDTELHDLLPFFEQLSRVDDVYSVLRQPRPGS
#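 Test system: SCP-1 phosphatase catalytic domain, residues 76-261 | Compound dosing: One concentration, 20 µM, with 1.0% DMSO | Schedule: 45 min room-temperature reaction, 5 min colour, 30 min stabiliser | Detection: Absorbance at 630 nm | Read-out basis: % inhibition of SCP-1 phosphate liberation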
# A number is an active result; i = inactive; nt = not tested or not shown; ! = a repeat was not active. The list is not random: actives were taken first. Their share in the collection is about 1.9%.
SMILES,LMPTP inh,STEP block,CSN inh,SUMO1-SIM PPI,DNMT1 inh,Scp1 inh
Cc1ccccc1C1=C/C(=C(\SS/C(C(=O)c2ccc(OCC(=O)O)c(Cl)c2Cl)=C2\C=C(c3ccccc3C)SS2)C(=O)c2ccc(OCC(=O)O)c(Cl)c2Cl)SS1,73.1,i,i,115.8,i,i
Cc1ccc(N(C(=O)c2snc(C(N)=O)c2N)C(CC(C)C)C(=O)NC2CCCC2)cc1 (stereo not drawn),i,i,110.5,i,i,i
O=C(Nc1ccc(F)cc1)c1ccc2ncsc2c1,i,i,i,i,i,i
CN1CCN(c2cc(N3CCN(C(=O)c4ccco4)CC3)c3c4c(onc24)-c2ccccc2C3=O)CC1,i,i,i,i,i,i
O=C(O)c1c[nH]c2ccc(S(=O)(=O)N3CCN(c4ccc(F)cc4)CC3)cc2c1=O,59,76,i,i,i,i
O=C(COC(=O)c1ccc(S(=O)(=O)NCc2ccco2)cc1)Nc1ccccc1,i,i,36.9,i,i,i
CCCCn1cc(SCC(=O)O)c2ccccc21,i,i,59,i,i,i
Cc1ccc(C)c(-n2sc3ccc(F)cc3c2=O)c1,i,i,i,i,i,70
COc1ccc(OC)c(-c2c3cc(O)c(=O)cc-3oc3cc(O)c(O)cc23)c1,77.6,i,45.7,i,149.6,68.2
CC[n+]1cc(-c2ccccc2)nc(N2CCOCC2)n1,i,i,i,i,i,98.8
O=C1c2cccc3cccc(c23)C(=O)C1(O)O,57.2,i,i,i,i,i
O=C1N/C(=N/NC(=O)c2cccc3ccccc23)S/C1=C\c1ccccc1OCc1ccccc1,i,i,i,i,i,i
O=C(O)C1Nc2ccc(Br)cc2C2C=CCC12 (stereo not drawn),84,94,i,94,93,69
COc1cc(N)ccc1Nc1c2ccccc2nc2ccccc12,87,i,i,i,i,nt
Cn1cccc1/C=C1\SC(=S)N(Nc2ccccc2)C1=O,i,i,i,i,i,i
C#CCOCCOCCOCCNc1nc(N2CCN(C(=O)[C@H](CCCCN)n3cc(CN)nn3)CC2)nc(N2CCN(C(=O)[C@H](CCC(=O)O)n3cc([C@@H](N)CCCCN)nn3)CC2)n1,i,i,99.9,i,i,i
CCn1c2ccccc2nc2cc3c(cc21)c(Cl)c(=O)c1ccccc13,i,i,i,i,61,nt
CC(C(=O)Nc1ccc(C(=O)O)c(O)c1)N1C(=O)/C(=C\c2ccco2)SC1=S (stereo not drawn),i,64.2,53.2,87.6,95.0,70.2
C=CCn1c(SCC(=O)NC2CC2)nc2ccccc2c1=O,i,i,i,i,i,i
O=C(Cc1cn2ccsc2n1)NCc1ccccc1,i,i,i,i,i,i
CC1CCN(S(=O)(=O)c2cccc(C(=O)Nc3nncs3)c2)CC1,i,i,i,i,i,i
COC(=O)C1CCN(C2CC(=O)N(c3cc(C)cc(C)c3)C2=O)CC1 (stereo not drawn),i,i,i,i,i,i
O=C1C=C(NCCc2cc(Br)c(O)c(Br)c2)C(=O)c2ncccc21,i,46,i,41,92,i
CC1CCN(C(=O)CCNC(=O)Cn2cnc3sc4c(c3c2=O)CCCC4)CC1,i,i,125,i,i,i
O=C(NCCCN1CCCC1=O)c1ccc(NS(=O)(=O)c2cccc([N+](=O)[O-])c2)cc1,i,i,i,i,i,i
SMILES,LMPTP inh,STEP block,CSN inh,SUMO1-SIM PPI,DNMT1 inh,Scp1 inh
NC(=S)NN=C1Cc2cccc3cccc1c23,53.3,i,i,i,i,i
CCOc1cc(/C=N/N=C2/NC(=O)C(CC(=O)O)S2)ccc1OS(=O)(=O)c1ccc(C)cc1 (stereo not drawn),i,i,i,i,i,i
CN1CCc2nc3sc(C(=O)C45CC6CC(CC(C6)C4)C5)c(N)c3cc2C1,i,i,i,i,78,i
COc1ccc(-c2c(C#Cc3ccsc3)c3cc(Br)ccc3n2C)cc1,i,i,i,i,i,i
Clc1ccccn1,i,i,i,i,i,i
COc1cc([N+](=O)[O-])ccc1-c1ccc(/C=N/NC(N)=O)o1,i,i,43,i,i,i
Cc1cccc(OCC(=O)Nc2ccc(CN3CCOCC3)cc2)c1C,i,i,i,i,i,i
COc1ccc2nc(NC(=O)c3ccc4ncsc4c3)sc2c1,i,i,i,42.7,i,i
CCOC(=O)C1C(=O)NC(SCC(N)=O)=C(C#N)C1c1ccccc1OCC (stereo not drawn),i,i,43,i,i,i
COc1cc(-c2ccc(Nc3ccccc3C(=O)O)c(OC)c2)ccc1Nc1ccccc1C(=O)O,i,i,i,60.8,108.5,70.5
COc1ccc(OC)c(/C=C2\S/C(=N/NC(=O)c3ccc4ccccc4c3)NC2=O)c1,i,i,51,i,i,i
O=C1C(=O)c2ccccc2C(O)=C1c1ccccc1F,i,i,i,i,i,i
CC1Cc2cc(/C(O)=C3/C(=O)C(=O)N(CC4CCCO4)C3c3ccco3)ccc2O1 (stereo not drawn),i,i,i,i,50.1,i
COc1cc2c(cc1NC(=O)c1ccc(C)c([N+](=O)[O-])c1)oc1ccccc12,i,i,i,i,i,i
O=C(CCl)Nc1ccc(-c2ccccc2)cc1,i,i,i,56,i,i
O=C(NCCN1CCC(n2c(=O)[nH]c3ccccc32)CC1)c1cccc2c1-c1ccccc1C2=O,i,nt,49,55,nt,nt
O=C(c1ccccc1CCc1ccccc1)N1CCOCC1,i,i,i,i,i,i
N#C/C(=C\c1coc2ccc(O)cc2c1=O)C(=O)Nc1nc2ccccc2s1,i,i,i,i,84,i
CCc1nc2ccc(C(=O)N3CCN(C(=O)c4ccco4)CC3)cn2c1N(CC)CCOC,i,i,i,i,i,nt
CCCC(NC(=O)CCc1c(C)c2cc3c(C)c(C)oc3cc2oc1=O)C(=O)NC(Cc1ccc(Cl)cc1)C(=O)O (stereo not drawn),i,i,37.1,i,i,nt
CC(=O)c1ccc(OCc2cn(CC(=O)c3ccc(O)cc3)nn2)c(C)c1,i,i,i,i,i,nt
CN(C)CCCn1c(=S)[nH]c2ccccc2c1=O,i,i,i,i,i,i
O=C(NCC1CCCCC1)c1ccc2nc([C@@H]3O[C@H](CO)[C@@H](O)[C@H]3O)[nH]c2c1,i,i,i,i,i,nt
CC1(C)CN(c2ccc(Br)cc2)C(=O)[C@H]1CC(=O)Nc1ccccc1,i,i,i,i,i,nt
O=C(O)Cn1nnnc1-c1ccc(F)cc1,i,i,i,i,i,i
O=C(Nc1cccc(C(F)(F)F)c1)c1cc[n+]([O-])cc1,i,i,i,i,i,i
Cc1cccc(NC2=C/C(=N/S(=O)(=O)c3cccs3)c3ccccc3C2=O)c1,i,i,i,i,i,i
CC(C(=O)Nc1ccc(F)c(F)c1F)N(C)Cc1cccs1 (stereo not drawn),i,i,i,i,i,i

# Bioassay records as filed in PubChem BioAssay.
